Source: PubChem
GRIN3A LBD mod: binders of NR3A ligand-binding domain, primary screen, biophysical, differential scanning fluorimetry, uHTS | AID 1259313, 2017 | NR3A LBD differential scanning fluorimetry, Tm shift; 0% = protein alone, 100% = glycine-bound protein | Glutamate receptor ionotropic, NMDA 3A (GRIN3A) ligand-binding domain | hit rate 2.5% among 340,000 | Tm shift relative to glycine control, % at 25 µM;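 active = melting temperature shift of at least 10% of the positive control shift, at one fixed dose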
CSC inhib: cancer stem cell viability inhibitors, primary screen, luminescence. cancer stem cell-like cells viability. hit rate 1.1% among 300,000. inhibition, % at 7.5 µM; in the data active = inhibition above about 75%; tested in HMLE shEcad cells
PREPL inh: PREPL enzyme inhibitors, primary screen, biochemical, fluorescence polarization | inhibition, % at 5.96 µM | hit rate 0.68% among 320,000 | recombinant PREPL, fluorescence polarization activity-based probe; in the data active = inhibition above about 43%;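 also: 0% = enzyme with DMSO and 100% = wells lacking enzyme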
T cruzi inh: inhibitors of intracellular T. cruzi growth, primary screen, luminescence, NIH3T3 host cells; T. cruzi beta-gal in NIH3T3, 90 h; hit rate 1.4% among 300,000; inhibition, % (no concentration beside the values);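 active = mean inhibition across valid replicates above about 55%, limit read from the data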;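 also: signal also drops with host cell toxicity which is not excluded here; 0% = plate median of DMSO wells and 100% = zero luminescence signal; higher percent means less beta-gal luminescence so fewer parasites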
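Material: NIH/3T3 host cells with β-galactosidase reporter T. cruzi; Input: 5,000 host fibroblasts per well; Medium: DMEM, 2% fetal bovine serum; Compound: 50 nL DMSO compound solution per well; Schedule: 3 h host attachment, then at least 90 h co-culture; Detection: luminescent β-galactosidase signal after 60 min lysis.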
Beta apoptosis: inhibitors of cytokine-induced beta cell apoptosis, primary screen, luminescence; INS-1E cytokine-induced death, ATP luminescence, 48 h; percent of positive-control rescue, neutral wells zero; protection from apoptosis, % (concentration not given with the values); hit rate 0.8% among 300,000; AID 435005, 2010;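 active = Every replicate reaches about 75%, or at least half do and their mean reaches it too, limit read from the data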;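 also: 0% = cytokine-treated negative control wells and 100% = positive control rescue; higher means more ATP so stronger rescue from cytokine killing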
CHOP inhibitor: inhibitors of CHOP promoter induction, primary screen, cell-based, unfolded protein response, luciferase reporter. CHO-K1 CHOP-promoter luciferase, tunicamycin-induced, 15-18 h. inhibition, % at 10 µM. hit rate 3.8% among 220,000. AID 2732, 2010;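 active = compounds that reduced the stress-induced luciferase reporter signal by more than about 70% of percent inhibition, limit read from the data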;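 also: 0% = tunicamycin plus vehicle and 100% = wells without tunicamycin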
Active calls of the source: *; / = not tested or not shown; ! = not confirmed by another sample. Sampled rows, rich in hits. Any-hit rate of the full collection: about 6.7%.

SMILES	GRIN3A LBD mod	CSC inhib	PREPL inh	T cruzi inh	Beta apoptosis	CHOP inhibitor
CC/C(=N/Nc1ccc(Cl)cc1)c1cnnc(SC)n1	17*	6	-1	7	-5	-13
COc1ccc(-c2nn(-c3ccccc3)cc2/C=N/NS(=O)(=O)c2ccccc2)cc1	21*	1	-1	6	2	38
Fc1ccc(C(c2ccc(F)cc2)N2CCN(C/C=C/c3ccccc3)CC2)cc1	9	99*	-18	36	15	84*!
O=C(N/N=C/c1cccs1)c1ccc(NC(=O)c2ccccc2Cl)cc1	18*	8	-4	-11	3	3
CCC1Oc2ccccc2N(CC(=O)NC2CCCCC2C)C1=O (centres undefined)	15*	10	19	20	6	/
Cc1ccc2[nH]c(=O)cc(C(=O)OCC(=O)c3ccccc3)c2c1	1	-13	2	-10	-12	-19
COc1cccc(C(=O)Nc2ccc(Cl)c(C(F)(F)F)c2)c1	5	35	-6	18	-14	71*
COc1ccccc1/C=N/NC(=O)c1nnn(-c2nonc2N)c1CN(C)c1ccccc1	4	-7	-7	-4	0	/
CCCOc1ccc2c(c1)C(=NN=C(N)N)c1cc(OCCC)ccc1-2	34*	112*	12	39	8	/
COc1cc(C(=O)O[C@H]2C/C(C)=C/CC[C@@]3(C)O[C@@H]3[C@H](O)[C@@H]2C(C)C)cc(OC)c1OC	-1	-16	3	23	11	/
Cc1cccc(NC(=S)NC(=O)CCc2ccccc2)c1C	-1	/	-2	15	/	75*
O=C(Nc1ccc(OC(F)(F)F)cc1)c1ccc2nc[nH]c2c1	3	/	6	10	/	/
Cc1ccc(C2(C)NC(=O)N(CC(=O)Nc3ccc(-c4nc5ccc(C)cc5s4)cc3)C2=O)cc1 (centres undefined)	2	20	-15	32	12	73*
CC12C(=O)N(c3nccs3)C(=O)C1(C)C1CCC2O1 (centres undefined)	0	/	/	/	/	/
O=c1c2cc(NC(=S)NCCN3CCCCCC3)ccc2nc2n1CCCCC2	0	13	7	8	-2	8
Cc1cccc(C)c1NC(=O)CN1CCNCC1	0	-25	-3	7	-1	87*
CC(=O)Nc1ccc(S(=O)(=O)NC2(C(F)(F)F)NC(=O)N(c3ccc(C)cc3)C2=O)cc1 (centres undefined)	10*	0	-2	-9	/	/
COC(=O)c1c(NC(=S)Nc2ccccc2Cl)sc(C)c1C	-4	1	6	-16	12	89*
Cc1ccc(NC(=O)Nc2nnc(Cc3ccc([N+](=O)[O-])cc3)s2)cc1C	25*	/	4	15	/	41
O=C(NC(NNc1ccc([N+](=O)[O-])cc1)(C(F)(F)F)C(F)(F)F)c1ccccc1Cl	-3	9	-3	-18	1	55
COc1ccc(-c2sc3ccc(N4CCOCC4)cc3c2C#CCO)cc1	-13	/	30	/	4	/
CC(C)Cc1nc(N2CCN(C(=O)c3ccccc3)CC2)c(C#N)c2c1CCC2	0	7	7	40	19	80*
O=c1c2c(nc3c(-c4ccc(Cl)cc4)c[nH]n13)CCCC2	-9	/	20	-7	93*	12
Cc1ccc(C(=O)N(C)CC(=O)Nc2ccc(N3CCOCC3)cc2)s1	-2	2	16	-7	-1	/
CSc1ccccc1C(=O)N(C)C(c1ccccc1)c1ccccc1	-3	-9	35	25	/	/
C/C(=N/NS(=O)(=O)c1ccc(Cl)cc1)c1cccc(NC(=O)c2ccc(Cl)cc2Cl)c1	18*	16	14	/	3	22
